ChEMBL document CHEMBL1122233, “Antihypertensive 9-substituted 1-oxa-4,9-diazaspiro[5.5]undecan-3-ones” (J Med Chem, 1983)

What was measured:
[1] = test system: Rattus norvegicus; assay: (§1) Percentage fall in systolic blood pressure after 4 hr at 25 mg/kg given perorally; assay type: functional, organism-based; parameters: dose 25 mg/kg; settings: Artery
How it was run: (§2)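 Male Okamoto-Aoki spontaneously hypertensive rats, trained, in groups of four matched for mean systolic pressure; five treated groups and one vehicle control run concurrently. Oral dosing in water (solution or suspension, 0.1 mL/10 g) on two consecutive mornings. On day 2, rats were restrained at 30.0 ± 1.0 °C and tail-cuff systolic pressure recorded at 1–4 h; percent fall versus control, 1-tail t test, p ≤ 0.05.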

[2] = test system: Rattus norvegicus; assay: Percentage fall in systolic blood pressure after 2 hr at 25 mg/kg given perorally; assay type: functional, Artery; settings: route oral; how it was run: as §2
[3] = test system: Rattus norvegicus; assay: Percentage fall in systolic blood pressure after 4 hr at 12.5 mg/kg given perorally; assay type: functional, Artery; settings: route oral; how it was run: as §2
[4] = test system: Rattus norvegicus; assay: as §1; assay type: functional, Artery; settings: route oral; how it was run: as §2
[5] = test system: Rattus norvegicus; assay: Percentage fall in systolic blood pressure after 2 hr at 12.5 mg/kg given perorally; assay type: functional, Artery; settings: route oral; how it was run: as §2
[6] = test system: Rattus norvegicus; assay: Percentage fall in systolic blood pressure after 3 hr at 25 mg/kg given perorally; assay type: functional, Artery; settings: route oral; how it was run: as §2
[7] = test system: Rattus norvegicus; assay: Percentage fall in systolic blood pressure after 1 hr at 12.5 mg/kg given perorally; assay type: functional, Artery; settings: route oral
How it was run: (§3)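 Male Okamoto-Aoki SHR, four per group, with a concurrent vehicle control group. Oral dosing in water (0.1 mL/10 g) on two consecutive mornings. After the day-2 dose, rats were restrained in a 30 °C chamber. Tail-cuff systolic pressure was taken at 1-4 h from four traces per rat. Result is % decrease versus control mean, by 1-tailed t test, p ≤ 0.05.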

[8] = test system: Rattus norvegicus; assay: Percentage fall in systolic blood pressure after 4 hr at 6.25 mg/kg given perorally; assay type: functional, organism-based; parameters: dose 6.25 mg/kg; settings: Artery; how it was run: as §2
[9] = test system: Rattus norvegicus; assay: Percentage fall in systolic blood pressure after 1 hr at 6.25 mg/kg given perorally; assay type: functional, Artery; settings: route oral; how it was run: as §3
[10] = test system: Rattus norvegicus; assay: Percentage fall in systolic blood pressure after 1 hr at 25 mg/kg given perorally; assay type: functional, Artery; settings: route oral; how it was run: as §2
[11] = test system: Rattus norvegicus; assay: Percentage fall in systolic blood pressure after 3 hr at 6.25 mg/kg given perorally; assay type: functional, Artery; settings: route oral; how it was run: as §2
[12] = test system: Rattus norvegicus; assay: Percentage fall in systolic blood pressure after 2 hr at 6.25 mg/kg given perorally; assay type: functional, Artery; settings: route oral; how it was run: as §2

Row | Structure (SMILES) | Decrease in SBP [1] | Decrease in SBP ([2]; 25 mg/kg) [%] | Decrease in SBP [3] [%] | Decrease in SBP [4] [%] | Decrease in SBP [5] [%] | Decrease in SBP ([6]; 25 mg/kg) [%] | Decrease in SBP [7] [%] | Decrease in SBP [2] [%] | Decrease in SBP [8] | Decrease in SBP [9] [%] | Decrease in SBP [10] [%] | Decrease in SBP [11] [%] | Decrease in SBP [12] [%] | Decrease in SBP [6] [%]
1 | CN1CC2(CCN(CC(O)C3COc4ccccc4O3)CC2)OCC1=O (stereo in doubt; 60) | Not significant | – | – | – | – | – | – | – | – | – | – | – | – | –
2 | CN1CC2(CCN(CC(O)C3COc4ccccc4O3)CC2)OCC1=O (stereo in doubt; 61) | – | 36 | 19 | 40 | 22 | 40 | 25 | – | – | – | – | – | – | –
3 | O=C1COC2(CCN(CC3COc4ccccc4O3)CC2)CN1 (stereo not given) | – | – | – | 38 | – | – | – | 49 | Not significant | 38 | 53 | 21 | 36 | 40
